Measurements collected from several papers.
Lines come from different studies, so protocols differ.
Observed: cell growth or viability

SMILES	cell line	technique	concentration	time	setting	quantity	result
Cc1ccc(NC(=O)c2ccc(CN3CCN(C)CC3)cc2)cc1Nc1nccc(-c2cccnc2)n1	K562	MTT	0.2 µM			viability	41.6%
N.N.[Cl][Pt][Cl]	K562	ATP luminescence	10 µM	72 h		inhibition	97%
Cc1ncsc1-c1ccc([C@H](C)NC(=O)[C@@H]2C[C@@H](O)CN2C(=O)[C@@H](c2cc(N3CCC(CN4CCC(OC5CC(Oc6cc(N7C8CCC7CN(c7cc(-c9ccccc9O)nnc7N)C8)ccn6)C5)CC4)CC3)no2)C(C)C)cc1 (some centres unmarked)	VCaP	ATP luminescence		7 days		IC50	0.0043 µM
N.N.[Cl][Pt][Cl]	MCF-10A	MTT		48 h	dark	IC50	34.6 µM
CC[C@H](C)[C@@H]([C@@H](CC(=O)N1CCC[C@H]1[C@H](OC)[C@@H](C)C(=O)N[C@H](C)[C@@H](O)c1ccccc1)OC)N(C)C(=O)[C@@H](NC(=O)[C@H](C(C)C)N(C)C(=O)OCc1ccc(NC(=O)[C@H](CCCNC(N)=O)NC(=O)[C@@H](NC(=O)CCOCCOCCOCCOCCC(=O)N[C@@H]2CSSC[C@H](C(=O)O)NC(=O)CNC(=O)[C@@H](CCCNC(=N)N)NC(=O)CNC(=O)[C@@H](C(C)C)NC(=O)CNC(=O)[C@@H](C)NC(=O)[C@@H](CCCNC(=N)N)NC2=O)C(C)C)cc1)C(C)C	4T1	resazurin		24 h		IC50	0.5 µM
CN(C)c1ccc(C(=O)NCCCCCCC(=O)NO)cc1	OCI-Ly1	ATP luminescence	0.5 µM	5 days		viability	62.3%
CC[C@H](C)[C@@H]([C@@H](CC(=O)N1CCC[C@H]1[C@H](OC)[C@@H](C)C(=O)N[C@H](C)[C@@H](O)c1ccccc1)OC)N(C)C(=O)[C@@H](NC(=O)[C@@H](NC)C(C)C)C(C)C	4T1	CCK-8				IC50	0.000294 µM
CC(=O)N[C@H]1[C@@H](O[C@@H]2O[C@H](C[C@@H](O)[C@H]3O[C@@H](n4ccc(=O)[nH]c4=O)[C@H](O)[C@@H]3O)[C@H](O)[C@H](O)[C@H]2NC(=O)/C=C/CCCCCCCCCC(C)C)O[C@H](CO)[C@@H](O)[C@@H]1O	MCF-10A	WST-1				IC50	0.25 µM
